{"data": "Assay results pooled from the literature", "target": "Tyrosine-protein kinase Fyn (FYN, Homo sapiens, UniProt P06241)", "note": "Compare with care: the assays were run in different laboratories."}
{"Compound": "CN(c1nccc(-c2cnn3ncccc23)n1)C1CC1", "test": "binding", "setting": "1 µM", "remaining binding [%]": 85}
{"Compound": "CS(=O)(=O)N1CCCC(NC(=O)[C@H](CCC2CCCCC2)NC(=O)c2ccc(CNC(=O)c3cnc4ccccn34)cc2)C1 (some centres unmarked)", "test": "cell-free assay, competition with immobilised ligand", "setting": "0.1 µM", "remaining binding [%]": 80}
{"Compound": "O=C(Nc1c[nH]nc1C(=O)NC1CCNCC1)c1cc(F)cc(F)c1", "test": "binding, competition with immobilised ligand", "setting": "1 µM", "remaining binding [%]": 100}
{"Compound": "COc1ccc2c(c1)O[C@H](c1ccc(OC)c(OC)c1)C[C@@H]2NC(=O)C1(c2ccc3c(c2)OC(F)(F)O3)CC1", "test": "cell-free assay, competition with immobilised ligand", "setting": "1 µM", "remaining binding [%]": 100}
{"Compound": "C=CC(=O)N1CCC(C(=O)NCC(=O)N2CCN(c3nc(-c4cnc(N)nc4C(F)F)nc(N4CCOCC4)n3)CC2)CC1", "test": "binding, competition with immobilised ligand", "setting": "1 µM", "remaining binding [%]": 100}
{"Compound": "CN(C)c1nccc(-c2cnc3ncccn23)n1", "test": "binding", "setting": "1 µM", "remaining binding [%]": 99}
{"Compound": "C[C@H](c1ccc(F)cc1)N(Cc1cccc(C(=O)O)c1)C(=O)c1cnc2ccccc2c1", "test": "cell-free assay, competition with immobilised ligand", "setting": "1 µM", "remaining binding [%]": 63}
{"Compound": "Nc1ncc2c(n1)-c1c([nH]c3ccc(C#CC4CC4)cc13)CCCC2", "test": "binding, competition with immobilised ligand", "setting": "1 µM", "remaining binding [%]": 100}
{"Compound": "CS(=O)(=O)NCC[C@H](NC(=O)c1cncc2c1cnn2-c1ccc(F)cc1)c1ccnc(S(C)(=O)=O)c1", "test": "cell-free assay, competition with immobilised ligand", "setting": "1 µM", "remaining binding [%]": 100}
{"Compound": "COc1cnc(Nc2cccc(S(N)(=O)=O)c2)nc1N1CCN(c2ccccc2)CC1", "test": "binding, competition with immobilised ligand", "setting": "1 µM", "remaining binding [%]": 99}
{"Compound": "CC(C)CC(=O)N1CCc2nc(-c3ccc(Br)cc3)nc(N(C)Cc3ccccc3)c2C1", "test": "cell-free assay, competition with immobilised ligand", "setting": "0.1 µM", "remaining binding [%]": 100}
{"Compound": "C[C@@H]1CCN(c2nccc(-c3cnn4ncccc34)n2)C1", "test": "binding", "setting": "1 µM", "remaining binding [%]": 88}
{"Compound": "O=C(NCCCN1CCOCC1)c1ccc(Nc2nccc(-c3cc4ccccc4s3)n2)cc1", "test": "binding, competition with immobilised ligand", "setting": "1 µM", "remaining binding [%]": 94}
{"Compound": "c1cnn2ncc(-c3ccnc(N4CCC45COC5)n3)c2c1", "test": "binding", "setting": "1 µM", "remaining binding [%]": 79}
{"Compound": "O=C(NCCCN1CCOCC1)c1ccc(Nc2ncc(Cl)c(-c3ccc(Cl)s3)n2)cc1", "test": "binding, competition with immobilised ligand", "setting": "1 µM", "remaining binding [%]": 100}
{"Compound": "CCOCCn1cc(C(=O)Nc2ccc(-n3nc(-c4cccnc4)cc3C(F)(F)F)cn2)ccc1=O", "test": "cell-free assay, competition with immobilised ligand", "setting": "1 µM", "remaining binding [%]": 53}
{"Compound": "c1cncc(-c2cccc(Nc3nccc(NC4CCCCC4)n3)c2)c1", "test": "binding, competition with immobilised ligand", "setting": "10 µM", "remaining binding [%]": 45}
{"Compound": "O=C(c1ccc(Nc2ncc(Cl)c(-c3cc4ccccc4s3)n2)cc1)N1CCC(N2CCCC2)CC1", "test": "binding, competition with immobilised ligand", "setting": "1 µM", "remaining binding [%]": 96}
{"Compound": "Cc1cnn2ncc(-c3ccnc(N(C)C)n3)c2c1", "test": "binding", "setting": "1 µM", "remaining binding [%]": 98}
{"Compound": "C[C@@H](c1ccc(-n2cnc3c(N)ncnc32)cc1)N1CCc2nn(C)c(Cc3ccccc3)c2C1=O", "test": "binding, competition with immobilised ligand", "setting": "0.1 µM", "remaining binding [%]": 100}
